Reference: ChEMBL document CHEMBL1152868, “Activation of aldehyde dehydrogenase-2 reduces ischemic damage to the heart” (Science, 2008)
Activity calls are given as the source filed them. The rule behind the calls is not given here.

Key:
[1] = target: T1, Aldehyde dehydrogenase, mitochondrial (Rattus norvegicus) (UniProt P11884); assay: Induction of ALDH2 activity in langendorff perfused ischemic Wistar rat heart homogenate assessed as NADH level in per mg of protein at 1 uM after 10 mins by spectrophotometry; format: tissue-based
T1 sequence (whole entry): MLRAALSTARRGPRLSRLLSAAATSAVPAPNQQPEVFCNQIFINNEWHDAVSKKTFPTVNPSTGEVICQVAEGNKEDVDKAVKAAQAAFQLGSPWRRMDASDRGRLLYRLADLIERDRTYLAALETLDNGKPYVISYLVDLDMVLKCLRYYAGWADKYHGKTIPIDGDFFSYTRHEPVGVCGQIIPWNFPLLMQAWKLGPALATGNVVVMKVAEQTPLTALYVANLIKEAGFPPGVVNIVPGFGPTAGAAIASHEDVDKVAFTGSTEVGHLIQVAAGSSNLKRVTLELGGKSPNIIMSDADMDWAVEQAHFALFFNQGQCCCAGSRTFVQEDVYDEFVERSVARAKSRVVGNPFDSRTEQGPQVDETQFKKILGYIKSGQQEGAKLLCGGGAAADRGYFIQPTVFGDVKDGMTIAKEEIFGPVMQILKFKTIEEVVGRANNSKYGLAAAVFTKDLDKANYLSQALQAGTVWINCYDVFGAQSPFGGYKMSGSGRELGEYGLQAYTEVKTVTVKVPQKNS
Outline: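 Rat hearts on a Langendorff apparatus perfused with oxygenated Krebs-Henseleit buffer containing 1μM εPKC agonist peptide for 10 min, then subjected to ischemia; ALDH activity measured in heart homogenates.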

[2] = tested on: Heart; assay: Cardiac protection in Langendorff perfused ischemic Wistar rat heart assessed as reduction of infarct size at 1 uM for 10 mins by TTC staining; format: functional; design: scale not given: the % may be the effect or the level left
[3] = tested on: Rattus norvegicus; assay: Cardiac protection in Wistar rat assessed as decrease in infarct size at 5 ug/min/kg for 13 hrs prolonged treatment terminated 3 hrs before ischemia; format: functional; design: scale not given: the % may be the effect or the level left
[4] = tested on: Rattus norvegicus; assay: Reduction of cardiac damage in acute myocardial infarction Wistar rat model assessed as decrease in myocardial infarction at 8.5 mg/kg treated 5 mins before ischemia by TTC staining; format: functional, Myocardium; design: scale not given: the % may be the effect or the level left
Outline: (§1)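 In vivo: 8.5 mg/kg injected into left ventricle five minutes before ischemia; 35 min ischemia then 60 min reperfusion; infarct size of left ventricular free wall expressed as percent, n=7.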

[5] = tested on: Rattus norvegicus; assay: Toxicity in Wistar rat assessed as histopathology at 6 mg/kg/day for 1 week; format: organism-based; conditions: in vivo, 168 h
[6] = tested on: Rattus norvegicus; assay: Toxicity in Wistar rat assessed as blood parameters at 6 mg/kg/day for 1 week; format: organism-based; conditions: in vivo, 168 h
[7] = tested on: Rattus norvegicus; assay: Induction of cell-stress in Wistar rat heart assessed as JNK activation at 8.5 mg/kg after 5 mind by Western blot analysis; format: functional, organism-based; design: dose 8.5 mg/kg
[8] = tested on: Rattus norvegicus; assay: Induction of cell-stress in Wistar rat heart assessed as JNK activation at 8.5 mg/kg after ischemia followed by reperfusion by occluding left anterior descending coronary artery ligation for 35 mins by Western blot analysis; format: functional, organism-based; design: dose 8.5 mg/kg
Outline: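 In vivo rat model: 8.5 mg/kg given into the left ventricle five minutes before 35 min ischemia, followed by 60 min reperfusion.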

[9] = target: T2, Aldehyde dehydrogenase, mitochondrial (Homo sapiens) (UniProt P05091); assay: Activation of human ALDH2 assessed as phosphorylated enzyme at 20 uM in absence of rat PKCepsilon by spectrophotometry
T2 sequence (whole entry): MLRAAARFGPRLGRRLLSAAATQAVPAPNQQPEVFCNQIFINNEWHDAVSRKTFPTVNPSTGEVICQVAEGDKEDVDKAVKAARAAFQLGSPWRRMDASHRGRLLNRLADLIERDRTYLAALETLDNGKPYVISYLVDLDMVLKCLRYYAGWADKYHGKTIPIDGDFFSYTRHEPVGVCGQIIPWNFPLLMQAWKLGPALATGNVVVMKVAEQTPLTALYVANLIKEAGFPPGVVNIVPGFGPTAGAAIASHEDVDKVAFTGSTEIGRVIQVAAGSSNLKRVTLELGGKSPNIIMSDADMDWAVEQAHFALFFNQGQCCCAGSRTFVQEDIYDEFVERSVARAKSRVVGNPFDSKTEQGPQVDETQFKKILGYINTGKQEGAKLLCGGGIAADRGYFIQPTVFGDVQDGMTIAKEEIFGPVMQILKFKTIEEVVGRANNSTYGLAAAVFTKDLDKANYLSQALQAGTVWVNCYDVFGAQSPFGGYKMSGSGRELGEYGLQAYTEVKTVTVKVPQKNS

[10] = target: T2, Aldehyde dehydrogenase, mitochondrial (Homo sapiens); assay: Activation of human ALDH2 assessed as phosphorylated enzyme at 20 uM in presence of rat PKCepsilon by spectrophotometry
[11] = Effect on alcohol dehydrogenase 1 activity at 100 uM
[12] = target: T3, Aldehyde dehydrogenase 1A1 (Homo sapiens) (UniProt P00352); assay: Effect on human recombinant his-tagged cytosolic ALDH1A1 activity expressed in Escherichia coli BL21 cells at 100 uM
T3 sequence (whole entry): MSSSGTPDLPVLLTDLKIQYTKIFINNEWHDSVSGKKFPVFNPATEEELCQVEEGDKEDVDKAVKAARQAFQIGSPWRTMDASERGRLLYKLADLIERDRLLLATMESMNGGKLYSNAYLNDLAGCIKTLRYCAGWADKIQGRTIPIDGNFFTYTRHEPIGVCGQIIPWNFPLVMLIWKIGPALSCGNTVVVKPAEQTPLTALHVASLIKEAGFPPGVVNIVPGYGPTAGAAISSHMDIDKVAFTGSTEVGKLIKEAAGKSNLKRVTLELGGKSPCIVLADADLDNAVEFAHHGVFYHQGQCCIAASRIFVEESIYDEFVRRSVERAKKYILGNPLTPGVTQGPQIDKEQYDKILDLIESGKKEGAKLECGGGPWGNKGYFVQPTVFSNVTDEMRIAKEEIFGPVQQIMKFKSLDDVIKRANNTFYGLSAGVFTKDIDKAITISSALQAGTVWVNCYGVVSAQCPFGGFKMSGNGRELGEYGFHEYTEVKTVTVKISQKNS

[13] = target: T4, Aldehyde dehydrogenase X, mitochondrial (Homo sapiens) (UniProt P30837); assay: Effect on human recombinant his-tagged mitochondrial ALDH5 activity expressed in Escherichia coli BL21 cells at 100 uM
T4 sequence (whole entry): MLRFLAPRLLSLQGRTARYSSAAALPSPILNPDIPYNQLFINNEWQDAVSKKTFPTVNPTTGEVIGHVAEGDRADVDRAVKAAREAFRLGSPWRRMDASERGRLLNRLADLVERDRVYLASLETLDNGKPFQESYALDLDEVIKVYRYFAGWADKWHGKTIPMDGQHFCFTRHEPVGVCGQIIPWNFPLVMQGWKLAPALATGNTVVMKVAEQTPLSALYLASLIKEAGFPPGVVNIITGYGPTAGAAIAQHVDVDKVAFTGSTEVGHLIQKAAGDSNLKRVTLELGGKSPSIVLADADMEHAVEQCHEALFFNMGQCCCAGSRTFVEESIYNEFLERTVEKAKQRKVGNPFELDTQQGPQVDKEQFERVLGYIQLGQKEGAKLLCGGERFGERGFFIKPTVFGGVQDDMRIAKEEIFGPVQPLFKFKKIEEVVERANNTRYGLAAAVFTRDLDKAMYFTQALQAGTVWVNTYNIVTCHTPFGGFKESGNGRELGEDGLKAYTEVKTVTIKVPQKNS

[14] = tested on: BL21; assay: Increase in human recombinant ALDH2*2 E487K mutant activity expressed in Escherichia coli BL21 cells
Outline: (§2)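 Recombinant human ALDH2 proteins (wild type, heterozygous and homozygous mutant forms), 20μg each, assayed for enzymatic activity with 100 μM activator present; activity expressed as percent of untreated control; n=3.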

[15] = tested on: BL21; assay: Increase in human recombinant ALDH2*1/*2 E487K mutant heterotetramer activity expressed in Escherichia coli BL21 cells using wild type and mutant allele; outline: as §2
[16] = target: T2, Aldehyde dehydrogenase, mitochondrial (Homo sapiens); assay: Increase in wild type human recombinant ALDH2*1/*1 homotetramer activity expressed in Escherichia coli BL21 cells using wild type allele relative to basal activity; outline: as §2
[17] = tested on: BL21; assay: Activation of human recombinant ALDH2*2 E487K mutant expressed Escherichia coli BL21 cells at 10 uM relative to control
[18] = target: T2, Aldehyde dehydrogenase, mitochondrial (Homo sapiens); assay: Activation of wild type human recombinant ALDH2*1 expressed Escherichia coli BL21 cells at 10 uM relative to control
[19] = tested on: Heart; assay: Ex vivo cardiac protection in Langendorff perfused Wistar rat heart assessed decrease in myocardial infarct size at 20 uM treated […] ischemia followed by 60 mins reperfusion by TTC staining; format: functional; design: scale not given: the % may be the effect or the level left
Outline: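 Langendorff-perfused rat hearts pretreated 10 min with 20 μM drug or vehicle, then 35 min ischemia and 60 min reperfusion. Infarct size assessed by TTC staining of cross-sectional slices; n=7 hearts per group.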

[20] = tested on: Heart; assay: Ex vivo cardiac protection in Langendorff perfused Wistar rat heart assessed decrease of CPK release at 20 uM treated 35 mins before ischemia followed by 60 mins reperfusion; format: functional; design: scale not given: the % may be the effect or the level left
[21] = tested on: Rattus norvegicus; assay: Reduction of cardiac damage in acute myocardial infarction Wistar rat model assessed as decrease in infarct size at 8.5 mg/kg treated before left anterior descending coronary artery ligation measured after 35 mins of ischemia followed by 60 mins reperfusion by TTC staining; format: functional, Myocardium; design: scale not given: the % may be the effect or the level left; outline: as §1

Molecule: H-HDAPIGYD-OH
- Activity [1]: 3.2 µmol/min
- Activity [2]: 23%

Molecule: O=[N+]([O-])OCC(CO[N+](=O)[O-])O[N+](=O)[O-] [NITROGLYCERIN]
- Activity [3]: 33%

Molecule: O=C(NCc1ccc2c(c1)OCO2)c1c(Cl)cccc1Cl
- Activity [4]: 60%
- Activity [5]: Non-toxic
- Activity [6]: Non-toxic
- Activity [7]: inactive
- Activity [8]: inactive
- Activity [9]: 90%
- Activity [10]: 100%
- Activity [11]: inactive
- Activity [12]: inactive
- Activity [13]: inactive
- fold change (FC) [14]: 11
- fold change (FC) [15]: 2.2
- fold change (FC) [16]: 2.1
- Activity [17]: 900%
- Activity [18]: 65%
- Activity [19]: 26%
- Activity [20]: 24%
- Activity [21]: 43%

Molecule: O=C(NCc1ccc2c(c1)OCO2)c1ccccc1Br
- Activity [17]: 550%
- Activity [18]: 56%

Molecule: O=C(NCc1ccc2c(c1)OCO2)c1c(F)cccc1F
- Activity [17]: 330%
- Activity [18]: 41%
